This is a sample that favours compounds with a hit; in the whole collection about 1.4% have one here.
MOR-DOR ag-1: OPRM1-OPRD1 heterodimerization agonism; cells, luminescence; activation, % at 9.3 µM; 340,000 tested, 0.3% active; in the data active means activation above about 18%;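 further: 0% = vehicle-treated cells and 100% = reference agonist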
Target sequence (P35372 whole entry, looked up): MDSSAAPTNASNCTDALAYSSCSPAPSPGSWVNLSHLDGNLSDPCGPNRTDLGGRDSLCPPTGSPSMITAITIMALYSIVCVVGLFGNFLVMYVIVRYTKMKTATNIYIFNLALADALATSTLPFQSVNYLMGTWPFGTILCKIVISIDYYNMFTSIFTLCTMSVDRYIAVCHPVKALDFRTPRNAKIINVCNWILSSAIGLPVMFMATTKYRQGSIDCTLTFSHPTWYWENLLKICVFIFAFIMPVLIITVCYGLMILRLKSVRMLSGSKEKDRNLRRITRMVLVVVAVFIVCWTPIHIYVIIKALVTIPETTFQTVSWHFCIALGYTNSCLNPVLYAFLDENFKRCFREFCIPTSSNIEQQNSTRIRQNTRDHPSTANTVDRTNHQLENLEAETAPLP
Target sequence (P41143 whole entry, looked up): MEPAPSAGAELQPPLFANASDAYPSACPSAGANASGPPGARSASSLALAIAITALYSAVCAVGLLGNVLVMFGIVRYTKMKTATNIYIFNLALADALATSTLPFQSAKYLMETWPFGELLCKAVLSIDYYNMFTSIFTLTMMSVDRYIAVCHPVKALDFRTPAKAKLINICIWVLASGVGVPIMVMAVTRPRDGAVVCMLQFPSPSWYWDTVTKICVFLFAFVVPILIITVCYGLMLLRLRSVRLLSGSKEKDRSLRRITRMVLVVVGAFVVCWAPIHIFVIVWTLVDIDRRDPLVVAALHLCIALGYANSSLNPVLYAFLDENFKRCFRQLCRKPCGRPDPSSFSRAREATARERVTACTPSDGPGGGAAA
HTR5A inv ag: HTR5A inverse agonism, opioid heterodimer counter-screen; 340,000 tested, 0.083% active; HTR5A cell line, luminescence; P47898; inhibition, % at 9.3 µM; in the data active means inhibition mostly above about 23%, no sharp cut-off; inactive means mostly below about 18%;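 further: 0% = cells with DMSO and 100% = no-cell wells with DMSO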
HTR5A ag: activates human HTR5A in OPRM1-OPRD1 agonist counter-screen. AID 504692. activation, % at 9.3 µM. HTR5A agonist assay, luminescence, cell-based. 340,000 tested, 0.61% active. P47898; in the data active means activation mostly above about 9.5%, no sharp cut-off; inactive means mostly below about 7.6%;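 further: 0% = cells with vehicle only and 100% = reference agonist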
MOR-DOR inv ag-1: inverse agonist of human OPRM1-OPRD1 heterodimerization. P35372+P41143. cell-based MOR-DOR heterodimer luminescence, inverse agonism. inhibition, % at 9.3 µM. 340,000 tested, 0.21% active; in the data active means inhibition above about 22%, passing the limit was not always enough;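 further: 0% = cells with DMSO and 100% = wells without cells with DMSO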
Hep lipid drop: hepatic lipid droplet formation modulation | AID 1656 | AML12 mouse hepatocytes, oleate lipid droplets, BODIPY imaging | inhibition, % at 6.5 µM | 240,000 tested, 0.4% active;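 active means lipid droplet intensity inhibited by at least 50%, with more than 500 cells counted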
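Assay system: AML12 hepatocytes (mouse) / Also added: 100 µM oleic acid challenge / Times: overnight treatment with compound plus oleate / Detection: high-content imaging of BODIPY-stained droplets and DAPI nuclei / Evaluation: % inhibition of lipid droplet signal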
MOR-DOR inv conf: OPRM1-OPRD1 heterodimer inverse agonism, confirmation; AID 504900; inhibition, % at 9.3 µM; cells expressing OPRM1/OPRD1 heterodimer, luminescence; 580 tested, 20% active; shares compounds with MOR-DOR inv ag-1; in the data active means inhibition above about 32%;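 further: 0% = cells with DMSO and 100% = wells lacking cells with DMSO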
HTR5A inv ctr2: HTR5A inverse agonism, opioid heterodimer counter-screen; HTR5A-expressing cells, luminescence; shares compounds with MOR-DOR inv ag-1; AID 504914; inhibition, % at 9.3 µM; 580 tested, under 10 active;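 further: 0% = cells with DMSO and 100% = no-cell wells with DMSO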
MOR-DOR inv ag-2: counter-screen for HTR5A inverse agonists: OPRM1-OPRD1 heterodimerization inverse agonism | 190 tested, under 10 active | inhibition, % at 9.3 µM | shares compounds with HTR5A inv ag | U2OS counter-screen cells, complementation luminescence;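 further: 0% = cells with DMSO and 100% = wells without cells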
HTR5A inv confrm: confirmation of human HTR5A inverse agonists | shares compounds with HTR5A inv ag | HTR5A-expressing cells, inverse agonism, luminescence | inhibition, % at 9.3 µM | 190 tested, under 10 active;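 further: 0% = cells with DMSO and 100% = no cells with DMSO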
MOR-DOR ag-2: counter-screen for HTR5A agonists: OPRM1-OPRD1 heterodimerization agonism; AID 504913; shares compounds with HTR5A ag; activation, % at 9.3 µM; U2OS counter-screen cells, complementation luminescence, 3 h; 800 tested, 13% active; in the data active means activation above about 18%
HTR5A ag confirm: confirmation of human HTR5A agonists; shares compounds with HTR5A ag; HTR5A agonist cell assay, luminescence; activation, % at 9.3 µM; 800 tested, 17% active; AID 504915; in the data active means activation above about 17%;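 further: 0% = cells with vehicle only and 100% = full reference agonist response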
Active calls of the source: *. Unless noted, how the calls were made is not given here.

Results for Cc1cccc(CCNCc2cc3cccc(C)c3[nH]c2=O)c1 ?
MOR-DOR ag-1: 1; HTR5A inv ag: -54; HTR5A ag: 15*; MOR-DOR inv ag-1: -3; Hep lipid drop: -14; MOR-DOR ag-2: 1; HTR5A ag confirm: 2

How did COc1ccc(CNC(=O)C(NC(C)=O)C(C)C)cc1OC (configuration not stated) do in these assays?
MOR-DOR ag-1: -2; HTR5A inv ag: 18*; HTR5A ag: -7; MOR-DOR inv ag-1: 10; Hep lipid drop: 0; MOR-DOR inv ag-2: 5; HTR5A inv confrm: -8

Results for C=CCn1c(O)c(C(CC)=NCCc2c[nH]c3ccccc23)c(=O)[nH]c1=O ?
MOR-DOR ag-1: -1; HTR5A inv ag: -104; HTR5A ag: 31*; MOR-DOR inv ag-1: 3; MOR-DOR ag-2: -2; HTR5A ag confirm: -1

Results for CCCN(CCC)[C@@H]1CCc2cccc(O)c2C1 ?
MOR-DOR ag-1: -1; HTR5A inv ag: -152; HTR5A ag: 43*; MOR-DOR inv ag-1: 5; Hep lipid drop: 0; MOR-DOR ag-2: 1; HTR5A ag confirm: 67*

Results for c1ccc(CNCCc2c[nH]c3ccccc23)cc1 ?
MOR-DOR ag-1: 1; HTR5A inv ag: -19; HTR5A ag: 12; MOR-DOR inv ag-1: -4; Hep lipid drop: -19

Results for COc1ccc2c(CCN)c[nH]c2c1 ?
MOR-DOR ag-1: -1; HTR5A inv ag: -190; HTR5A ag: 32*; MOR-DOR inv ag-1: 5; Hep lipid drop: -11; MOR-DOR ag-2: -1; HTR5A ag confirm: -1

Results for NCCc1c[nH]c2ccc(C(N)=O)cc12 ?
MOR-DOR ag-1: -2; HTR5A inv ag: -216; HTR5A ag: 96*; MOR-DOR inv ag-1: 11; MOR-DOR ag-2: 0; HTR5A ag confirm: 83*

Results for CNCCc1c[nH]c2ccc(O)cc12 ?
MOR-DOR ag-1: -2; HTR5A inv ag: -304; HTR5A ag: 124*; MOR-DOR inv ag-1: 9; MOR-DOR ag-2: 3; HTR5A ag confirm: 6

Results for CCC1C(c2ccccc2)NC(c2ccccc2)CC1(O)c1ccc(F)cc1 (configuration not stated) ?
MOR-DOR ag-1: 8; HTR5A inv ag: -44; HTR5A ag: 17*; MOR-DOR inv ag-1: -40; Hep lipid drop: -21; MOR-DOR ag-2: 9; HTR5A ag confirm: 1

What do the screens show for `CC(NCc1cccc(Cl)c1Cl)C(O)c1ccccc1` (configuration not stated)?
MOR-DOR ag-1: -1; HTR5A inv ag: -20; HTR5A ag: 8; MOR-DOR inv ag-1: 4; Hep lipid drop: -8

What do the screens show for `C=C(C)[C@@]12OC3(c4ccccc4)O[C@@H]1C1[C@@H]4O[C@]4(CO)[C@@H](O)[C@]4(O)C(=O)C(C)=C[C@H]4[C@@]1(O3)[C@H](C)[C@H]2OC(=O)/C=C/C=C/c1ccccc1` (some centres not stated)?
MOR-DOR ag-1: -2; HTR5A inv ag: 4; HTR5A ag: 33*; MOR-DOR inv ag-1: 12; MOR-DOR ag-2: -4; HTR5A ag confirm: -2

Results for COc1cc(CNCCc2c[nH]c3ccccc23)cc(OC)c1 ?
MOR-DOR ag-1: -4; HTR5A inv ag: -57; HTR5A ag: 15*; MOR-DOR inv ag-1: 17; Hep lipid drop: -20; MOR-DOR ag-2: 369*; HTR5A ag confirm: 2

Results for COc1ccc2[nH]cc(CCN(C)C)c2c1 ?
MOR-DOR ag-1: -1; MOR-DOR inv ag-1: 8; Hep lipid drop: -8

What do the screens show for `CN1CCC(c2c[nH]c3ccccc23)C1` (configuration not stated)?
MOR-DOR ag-1: -4; HTR5A inv ag: -106; HTR5A ag: 29*; MOR-DOR inv ag-1: 18; Hep lipid drop: -1; MOR-DOR ag-2: 23*; HTR5A ag confirm: 10

How did CCCCNC(=S)N1CCn2cccc2C1c1cccnc1 (configuration not stated) do in these assays?
MOR-DOR ag-1: -2; HTR5A inv ag: 6; HTR5A ag: -2; MOR-DOR inv ag-1: 10; Hep lipid drop: 3

What do the screens show for `Nc1cc(C(=O)Nc2ccc(Cl)cc2)ccc1N1CC2CC(C1)c1cccc(=O)n1C2` (configuration not stated)?
MOR-DOR ag-1: 1; HTR5A inv ag: 8; HTR5A ag: -3; MOR-DOR inv ag-1: -5; Hep lipid drop: -11

How did O=c1c2ccccc2nc(/C=C/c2ccc(O)cc2)n1-c1ccccc1O do in these assays?
MOR-DOR ag-1: -3; HTR5A inv ag: 7; HTR5A ag: -3; MOR-DOR inv ag-1: 17; Hep lipid drop: -3

What do the screens show for `CS(=O)(=O)Nc1ccc(Cc2noc(-c3ccc4[nH]cc(CCN)c4c3)n2)cc1`?
Hep lipid drop: -20

Results for N#C/C=C/C#N ?
MOR-DOR ag-1: -3; HTR5A inv ag: -21; HTR5A ag: 5; MOR-DOR inv ag-1: 19

Results for CC1CN(O)C2CCc3c(no[n+]3[O-])C12O (configuration not stated) ?
MOR-DOR ag-1: -5; HTR5A inv ag: -29; HTR5A ag: 3; MOR-DOR inv ag-1: 31*; Hep lipid drop: 17; MOR-DOR inv conf: -29; HTR5A inv ctr2: 3

Results for Cc1cccc(CCNCc2cc3cc(C)cc(C)c3[nH]c2=O)c1 ?
MOR-DOR ag-1: -3; HTR5A inv ag: -13; HTR5A ag: 4; MOR-DOR inv ag-1: 14; Hep lipid drop: 3

What do the screens show for `CC1(C)CN=C(Nc2ccc(F)c(F)c2)S1`?
MOR-DOR ag-1: 0; HTR5A inv ag: -17; HTR5A ag: -4; MOR-DOR inv ag-1: 1

How did Cc1sc2ncn(CC(=O)NCCCC(=O)N3CCC4(CC3)OCCO4)c(=O)c2c1C do in these assays?
MOR-DOR ag-1: 2; HTR5A inv ag: -15; HTR5A ag: 2; MOR-DOR inv ag-1: -15

What do the screens show for `CC(CN1CCOCC1)OC(=O)Cc1ccccc1` (configuration not stated)?
MOR-DOR ag-1: -2; HTR5A inv ag: 5; HTR5A ag: 0; MOR-DOR inv ag-1: 8; Hep lipid drop: 15

Results for CC(C)NC(C)Cc1ccc(I)cc1 (configuration not stated) ?
MOR-DOR ag-1: -2; HTR5A inv ag: -7; HTR5A ag: 2; MOR-DOR inv ag-1: 12

Compound activity: PubChem BioAssay, several laboratories
